The structures appear in SMILES notation. Activity calls are given as the source filed them. The calls are words filed in the database; no cut-off is given here.

The subject of data set [1] is Lipid bilayer. The data set can be described thus: Binding affinity to DPH-labeled liposomal membrane without cholesterol assessed as increase in membrane fluidity by measuring decrease in DPH fluorescence polarization after 5 mins by spectrofluorometry. Summed up: (§1)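 Fresh DPH-labeled liposomes (ethanol injection into HEPES pH 7.4 with NaCl/KCl) contained 0–45 mol% cholesterol, with the remaining lipids POPC/POPE/CL/POPS/POPI/SM at 25:16:10:3:3:3. Enantiomer pairs were tested on the same day. Each was given at 200 uM final with DMSO at 0.5% v/v, and vehicle controls matched. After 5 min at 37 °C, DPH fluorescence polarization was measured. Values are % polarization change relative to control, mean ± SEM, n=7.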
In general terms: In fluorescence polarisation assays a small probe gives low polarisation when free and higher when bound to something large.

Data set [2] has as its system Lipid bilayer. Description: Binding affinity to DPH-labeled liposomal membrane containing 5 to 45 mol% cholesterol assessed as increase in membrane fluidity by measuring decrease in DPH fluorescence polarization after 5 mins by spectrofluorometry. The method, boiled down:
as §1

Data set [3] has as its system Lipid bilayer. The data set can be described thus: Binding affinity to DPH-labeled liposomal membrane containing 40 mol% cholesterol assessed as increase in membrane fluidity by measuring decrease in DPH fluorescence polarization at 200 uM after 5 mins by spectrofluorometry. Summed up:
as §1

For data set [4], the system named is Lipid bilayer. The data set can be described thus: Binding affinity to DPH-labeled liposomal membrane containing 20 mol% cardiolipin 40 mol% cholesterol assessed as increase in membrane fluidity by measuring decrease in DPH fluorescence polarization at 200 uM after 5 mins by spectrofluorometry. Summed up: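 DPH-labeled liposomes made by ethanol injection (10 mM total lipid, 50 uM DPH in the injected stock) into 10 mM HEPES pH 7.4 with 125 mM NaCl and 25 mM KCl. Membranes held 0 or 20 mol% cardiolipin, with or without 40 mol% cholesterol, and POPC/POPE/POPS/POPI/SM at 25:16:3:3:3. Drug was added at 200 uM final in 0.5% DMSO, incubated 37 °C for 5 min, and DPH polarization read. Results are % change vs DMSO control, mean ± SEM, n=7.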

The subject of data set [5] is Lipid bilayer. Description: Increase in membrane fluidity in DPH-labeled liposomal membrane containing 20 mol% cardiolipin 40 mol% cholesterol assessed as change in DPH fluorescence polarization at 200 uM after 5 mins by spectrofluorometry relative to liposome without cardiolipin.
For data set [6], the species on record is Canis familiaris. Description: Cardiotoxicity in dog assessed as total plasma concentration causing cardiovascular collapse measured after 20 mins. In kind it is toxicity, organism-based, Canis lupus familiaris.
Data set [7] has as its system Lipid bilayer. The data set can be described thus: Increase in membrane fluidity in DPH-labeled liposomal membrane containing 40 mol% cholesterol assessed as change in DPH fluorescence polarization at 200 uM after 5 mins by spectrofluorometry relative to control. The data set is classed as cell membranes. The method, boiled down:
as §1

For data set [8], the species on record is Canis familiaris. Description: Cardiotoxicity in dog assessed as free plasma concentration causing cardiovascular collapse measured after 20 mins. The data set is classed as toxicity, organism-based, Canis lupus familiaris.

On to `CCCCN1CCCC[C@@H]1C(=O)Nc1c(C)cccc1C`, for which the result in data set [1], in data set [2], in data set [3] and in data set [4] was Active. Besides, the fold change (FC) in data set [5] came to 3.7.

As for `CCCCN1CCCCC1C(=O)Nc1c(C)cccc1C` (racemic) [BUPIVACAINE], the Activity was found to be 39 µM in data set [6] and 10 µM in data set [8]. The fold change (FC) in data set [7] stood at 1.7. Moreover, the result in data set [1], in data set [2], in data set [3] and in data set [4] was Active.

Consider `CCCCN1CCCC[C@H]1C(=O)Nc1c(C)cccc1C` [LEVOBUPIVACAINE], for which the Activity stood at 49 µM in data set [6] and 17 µM in data set [8]. The fold change (FC) in data set [7] worked out at 1.4; in data set [5] it was 3.7. The result in data set [1], in data set [3] and in data set [4] was Active.

As for `CCCN1CCCC[C@H]1C(=O)Nc1c(C)cccc1C` [ROPIVACAINE], the Activity in data set [6] is 64 µM; in data set [8], 36 µM. The fold change (FC) in data set [7] stood at 1.

Source of the values: ChEMBL document CHEMBL1817630, “Stereostructure-based differences in the interactions of cardiotoxic local anesthetics with cholesterol-containing biomimetic membranes” (Bioorg Med Chem, 2011).
